A selection: hits, their analogues and other compounds. The true share with any hit is near 2%.
NR2E3 ag-1 = activates human photoreceptor nuclear receptor NR2E3. inhibition of corepressor binding, % at 4.78 µM. Q9Y5X4. 0.12% of 320,000 active. GST-NR2E3/biotin-RetCOR TR-FRET, 1536-well;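 active = percent inhibition above the cutoff of mean plus 3 SD of all tested compounds, set per screening campaign, cut at about 20% in these data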
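Material: NR2E3–RetCOR corepressor complex / Amount: 1.35 nM GST-NR2E3 / Medium: Tris pH 7.5 / Compound: single nominal compound dose of 4.8 µM / Incubation: 5 h at 4 °C / Technique: TR-FRET, Eu(K)-anti-GST donor, streptavidin-D2 acceptor, ex 340, em 617/671 nm / Read-out basis: percent loss of FRET ratio relative to control wells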
NR1D1 modulator = modulators of human Rev-erb alpha DNA binding | P20393 | Rev-erbα–FITC-DNA binding, fluorescence polarization, 90 min | activity, % at 10 µM | 0.79% of 370,000 active;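 active = activity above about 14%, limit read from the data; passing the limit was not always enough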
NR2E3 ag-2 = agonists of human NR2E3 nuclear receptor. CHO-S Gal4-NCOR/VP16-NR2E3 two-hybrid, luciferase. Q9Y5X4. 0.35% of 360,000 active. inhibition of corepressor binding, % at 3.98 µM. AID 602229;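 active = inhibition above the mean of all tested compounds plus 3 SD, cut at about 70% in these data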;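 also: higher means lower luciferase signal from less NR2E3 corepressor binding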
PG9 binder = binds the HIV-1 gp120 antibody PG9; inhibition, % at 6.7 µM; TR-FRET gp120-PG9 antibody binding; 0.43% of 360,000 active; AID 624416; in the data active = inhibition above about 8.5%
Neddylation inh = cullin neddylation inhibition; TR-FRET cullin neddylation, biochemical; calls only at 25 µM; 0.58% of 360,000 active; AID 651699; in the data active = inhibition above about 36%
Target sequence (P61081 whole entry, looked up): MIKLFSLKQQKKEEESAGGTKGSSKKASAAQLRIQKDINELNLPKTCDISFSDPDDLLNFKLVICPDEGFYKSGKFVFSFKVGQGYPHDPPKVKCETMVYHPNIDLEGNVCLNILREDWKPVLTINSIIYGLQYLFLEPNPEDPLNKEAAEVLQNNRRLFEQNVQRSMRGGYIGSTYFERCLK
Target sequence (Q13564 whole entry, looked up): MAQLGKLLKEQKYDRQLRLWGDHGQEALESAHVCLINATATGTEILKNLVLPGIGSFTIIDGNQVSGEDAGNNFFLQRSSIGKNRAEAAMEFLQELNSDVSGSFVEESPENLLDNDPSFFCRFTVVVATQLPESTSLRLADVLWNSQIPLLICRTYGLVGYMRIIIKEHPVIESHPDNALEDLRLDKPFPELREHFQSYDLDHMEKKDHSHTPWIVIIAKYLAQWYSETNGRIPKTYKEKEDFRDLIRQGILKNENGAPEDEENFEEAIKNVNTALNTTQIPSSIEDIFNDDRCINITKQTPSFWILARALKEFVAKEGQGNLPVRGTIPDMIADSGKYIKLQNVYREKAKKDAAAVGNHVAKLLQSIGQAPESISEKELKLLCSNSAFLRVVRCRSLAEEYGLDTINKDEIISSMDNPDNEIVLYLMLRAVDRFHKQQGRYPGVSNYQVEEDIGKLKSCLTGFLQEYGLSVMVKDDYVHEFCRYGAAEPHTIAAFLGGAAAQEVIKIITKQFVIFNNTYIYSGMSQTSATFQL
NR2E3 ag confirm-1 = confirmation of human NR2E3 nuclear receptor agonists; shares compounds with NR2E3 ag-1; activation (reported as inhibition), % at 3.98 µM; cell-free NR2E3 corepressor release, TR-FRET, 5 h; 39% of 360 active; in the data active = activation above about 20%
PPARg-NCOR2 ag = releases PPARgamma from NCOR2 in NR2E3 counter-screen; shares compounds with NR2E3 ag-1; TR-FRET PPARg-NCOR2 coregulator interaction, biochemical; inhibition, % at 3.98 µM; 45% of 360 active; in the data active = inhibition above about 20%
NR2E3 ag confirm-2 = confirmation of human NR2E3 agonists; shares compounds with NR2E3 ag-2; CHO-S mammalian two-hybrid NR2E3-NCOR, luciferase luminescence; inhibition, % at 3.98 µM; 51% of 2,300 active; AID 624378;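 active = average inhibition above a cutoff equal to the mean inhibition of all tested compounds plus one SD, cut at about 70% in these data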
GAL4-VP16 luc = counter-screen for NR2E3 agonists: GAL4-VP16 reporter inhibitors | shares compounds with NR2E3 ag-2 | CHO-S GAL4-VP16 luciferase reporter, luminescence | inhibition, % at 3.98 µM | 29% of 2,300 active;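 active = mean inhibition above a cutoff equal to the average over all tested compounds plus one standard deviation, cut at about 70% in these data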;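 also: luciferase from a UAS reporter driven by GAL4-VP16 transactivation; higher means less reporter light so more repression of VP16 activity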
PG9 binder conf = confirmation of small molecules binding HIV-1 gp120 antibody PG9 | inhibition, % at 6.7 µM | 90% of 1,500 active | shares compounds with PG9 binder | TR-FRET PG9 antibody binding, biochemical | AID 651571; in the data active = inhibition above about 9%
PGV04 counter = PGV04 control antibody binding, counter-screen | shares compounds with PG9 binder | TR-FRET PGV04 antibody-gp120 binding, biochemical | inhibition, % at 6.7 µM | 95% of 1,500 active; in the data active = inhibition above about 9.5%
Large screens that a line does not name were inactive (follow-up assays come after a bar, where shown).

CCOC(=O)N[C@@H](Cc1cccnc1)C(=O)N1CCC[C@H]1C(=O)NCCc1ccccc1Cl	none (no result: NR2E3 ag-1, NR2E3 ag-2, Neddylation inh)
Cc1cc(N2C(=O)C(O)=C(C(=O)c3cc4ccccc4o3)C2c2cccc(Cl)c2)no1 (centres undefined)	NR2E3 ag-1 22, PG9 binder 27 | NR2E3 ag confirm-1 39 | PPARg-NCOR2 ag 45 | PG9 binder conf 40 | PGV04 counter 56
COC(=O)c1cc(Br)c(=O)n(-c2nccs2)c1	NR2E3 ag-1 25, PG9 binder 28 | NR2E3 ag confirm-1 22 | PPARg-NCOR2 ag 24 | PG9 binder conf 37 | PGV04 counter 50
C=CCN=C1NN=C(c2cc(C)n(CC=C)c2C)CS1	none | NR2E3 ag confirm-2 inactive | GAL4-VP16 luc inactive
Cc1ccc(C(=O)C2=C(O)C(=O)N(c3ncccn3)C2c2ccc(Cl)cc2)o1 (centres undefined)	NR2E3 ag-1 26, PG9 binder 19 | NR2E3 ag confirm-1 inactive | PPARg-NCOR2 ag inactive | PG9 binder conf 31 | PGV04 counter 39
COc1ccccc1C1C(C(=O)c2cc3ccccc3o2)=C(O)C(=O)N1c1cc(C)on1 (centres undefined)	NR2E3 ag-1 22, PG9 binder 10 | NR2E3 ag confirm-1 20 | PPARg-NCOR2 ag inactive | PG9 binder conf 18 | PGV04 counter 32
C[C@@H]1CC2C3C[C@H](F)C4=CC(=O)C=C[C@]4(C)[C@@]3(F)[C@@H](O)C[C@]2(C)[C@@]1(O)C(=O)CO (some centres undefined)	none (no result: NR2E3 ag-1, NR2E3 ag-2, PG9 binder, Neddylation inh)
O=C(Nc1ccc(F)cc1)OCCN1C(=O)CCC12CCC(c1ccc(Cl)cc1)CC2 (centres undefined)	none (no result: NR2E3 ag-1, NR2E3 ag-2, PG9 binder, Neddylation inh)
COCO[C@@H]1CC(CO)=C[C@H]2OCO[C@H]21	none (no result: NR2E3 ag-1, NR2E3 ag-2, PG9 binder, Neddylation inh)
O=C(O)c1ccccc1C(=O)Nc1ccc(Oc2cccc3ccccc23)cc1	none (no result: NR2E3 ag-1) | NR2E3 ag confirm-2 inactive | GAL4-VP16 luc inactive
O=C(O)C1CCN(c2nc(-c3ccccc3)c3cc(Br)ccc3n2)CC1	NR2E3 ag-1 21, PG9 binder 15 | NR2E3 ag confirm-1 24 | PPARg-NCOR2 ag 25 | PG9 binder conf 17 | PGV04 counter 36
CCN(CC)c1ccc(C=Nn2c(-c3ccc(F)cc3)n[nH]c2=S)c(O)c1	none (no result: NR2E3 ag-1, NR2E3 ag-2, PG9 binder, Neddylation inh)
Cc1cc(N2C(=O)C(O)=C(C(=O)c3cc4ccccc4o3)C2c2ccc(Cl)cc2)no1 (centres undefined)	NR2E3 ag-1 29, PG9 binder 26 | NR2E3 ag confirm-1 35 | PPARg-NCOR2 ag 39 | NR2E3 ag confirm-2 88 | GAL4-VP16 luc inactive | PG9 binder conf 33 | PGV04 counter 51
Cc1ccc(-n2c(=S)[nH]c3c(oc4ccccc43)c2=O)cc1C	NR2E3 ag-1 43, PG9 binder 20 | NR2E3 ag confirm-1 35 | PPARg-NCOR2 ag 33 | PG9 binder conf 11 | PGV04 counter 17
Cc1ccc(N(CCC(=O)N2CCOCC2)S(=O)(=O)c2ccccc2)cc1	none
O=C(CSc1nc2ccccc2c(=O)n1Cc1ccccc1)NCc1ccco1	NR2E3 ag-1 31, PG9 binder 20 | NR2E3 ag confirm-1 inactive | PPARg-NCOR2 ag inactive | PG9 binder conf 21 | PGV04 counter 25
CCN(CC)CCCN1C(=O)C(O)=C(C(=O)c2cc3ccccc3o2)C1c1ccccn1 (centres undefined)	NR2E3 ag-1 22, PG9 binder 25 | NR2E3 ag confirm-1 24 | PPARg-NCOR2 ag 24 | PG9 binder conf 55 | PGV04 counter 72
CC(NS(=O)(=O)OCC(Cl)(Cl)Cl)c1ccc(C(C)(C)C)cc1 (centres undefined)	none | NR2E3 ag confirm-2 inactive | GAL4-VP16 luc inactive
COC(=O)[C@]12C[C@H](CC(=O)N3CCSCC3)C(=O)N(Cc3cccc4ccccc34)C1=C[C@H](COCc1ccccc1)O[C@@H]2C	none (no result: NR2E3 ag-1, NR2E3 ag-2, PG9 binder, Neddylation inh)
O=c1c2oc3ccccc3c2[nH]c(=S)n1-c1ccc(F)cc1	NR2E3 ag-1 44, PG9 binder 10 | NR2E3 ag confirm-1 32 | PPARg-NCOR2 ag 24 | PG9 binder conf 12 | PGV04 counter 12
CSc1nc(N)nc(SCC(=O)c2ccc(C)cc2)c1C#N	NR2E3 ag-1 47, PG9 binder 23 | NR2E3 ag confirm-1 inactive | PPARg-NCOR2 ag inactive | PG9 binder conf 27 | PGV04 counter 35
C=CCCCCCCCCC(=O)N1CCN(c2cc3c(cc2F)c(=O)c(C(=O)O)cn3CC)CC1	none
Cc1ccc(C(=O)OCC(=O)N(CC(C)C)c2c(N)n(Cc3ccccc3)c(=O)[nH]c2=O)s1	none
O=C(O)c1cc(-c2cccnc2)nc2ccc(Br)cc12	NR2E3 ag-1 56, PG9 binder 44 | NR2E3 ag confirm-1 58 | PPARg-NCOR2 ag 57 | PG9 binder conf 56 | PGV04 counter 69
C=CCOc1cccc(C2C(C(=O)c3cc4ccccc4o3)=C(O)C(=O)N2c2cc(C)on2)c1 (centres undefined)	NR2E3 ag-1 24, PG9 binder 17 | NR2E3 ag confirm-1 31 | PPARg-NCOR2 ag 33 | PG9 binder conf 22 | PGV04 counter 35
CCOC(=O)Cn1c(=S)[nH]c2c(oc3ccc(Cl)cc32)c1=O	NR2E3 ag-1 25, PG9 binder 16 | NR2E3 ag confirm-1 46 | PPARg-NCOR2 ag 41 | PG9 binder conf inactive | PGV04 counter 9.4
O=C(C1=C(O)C(=O)N(CCCN2CCOCC2)C1c1ccc(Cl)cc1)c1cc2ccccc2o1 (centres undefined)	NR2E3 ag-1 30, PG9 binder 20 (no result: NR2E3 ag-2, Neddylation inh) | NR2E3 ag confirm-1 28 | PPARg-NCOR2 ag 21 | PG9 binder conf 24 | PGV04 counter 30
CC(=O)c1cc(-c2cccc(CO)c2)c(=O)n2c1CCC2	none (no result: NR2E3 ag-1, NR2E3 ag-2, PG9 binder, Neddylation inh)
COc1ccc(CNC(=O)c2cccc(S(=O)(=O)N3CCCCC3)c2)cc1OC	none | NR2E3 ag confirm-2 inactive | GAL4-VP16 luc inactive
Cc1cc(N2C(=O)C(O)=C(C(=O)c3cc4ccccc4o3)C2c2ccc(Br)cc2)no1 (centres undefined)	NR2E3 ag-1 24, PG9 binder 12 | NR2E3 ag confirm-1 25 | PPARg-NCOR2 ag 30 | PG9 binder conf 32 | PGV04 counter 45

Screens as filed in PubChem BioAssay.
